In ChEMBL document CHEMBL4834423, “Discovery of AG-270, a First-in-Class Oral MAT2A Inhibitor for the Treatment of Tumors with Homozygous MTAP Deletion” (J Med Chem, 2021):

Experiments:
[1] = test system: KP-4; assay: Anticancer activity in MTAP-null human KP-4 cells xenografted mouse model assessed as inhibition of SAM production at 10 mg/kg, po qd treated for 38 days relative to control; format: functional; conditions: KP-4, po, 912 h, time 38 day
Summary of the method: (§1)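 Subcutaneous KP4 MTAP-null xenograft mice, 12 per arm (60 animals), dosed orally once daily on days 24−38 at 10−200 mg/kg. Tumor SAM levels and plasma compound exposure were monitored; plasma sampled up to 24 h after the last dose. Mean tumor volume and body weight change were tracked; error bars are SEM.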

[2] = cells; conditions: Homo sapiens, HCT-116, 72 h
[3] = test system: KP-4; assay: Anticancer activity in MTAP-null human KP-4 cells xenografted mouse model assessed as tumor growth inhibition at 30 mg/kg, po qd treated for 38 days relative to control; format: functional; conditions: KP-4, po, 912 h, time 38 day, read-out: TGI; summary of the method: as §1
[4] = biological target: T1, PXR (NR1I2) (Homo sapiens, UniProt O75469); assay: Transactivation of PXR in human HepG2 cells relative to rifampicin; format: cell-based; conditions: read-out: Activity
T1 sequence (O75469 whole entry): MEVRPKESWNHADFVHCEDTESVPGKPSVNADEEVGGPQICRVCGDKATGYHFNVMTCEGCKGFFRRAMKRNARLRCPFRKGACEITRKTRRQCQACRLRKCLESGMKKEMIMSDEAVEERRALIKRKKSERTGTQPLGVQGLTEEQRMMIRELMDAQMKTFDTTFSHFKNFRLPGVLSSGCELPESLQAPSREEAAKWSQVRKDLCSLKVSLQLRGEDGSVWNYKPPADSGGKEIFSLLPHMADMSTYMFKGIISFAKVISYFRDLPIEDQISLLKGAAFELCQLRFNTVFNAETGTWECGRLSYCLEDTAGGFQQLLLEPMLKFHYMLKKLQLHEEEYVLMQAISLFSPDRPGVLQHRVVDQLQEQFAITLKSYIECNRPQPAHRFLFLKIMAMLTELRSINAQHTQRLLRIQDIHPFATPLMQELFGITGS

[5] = Protein binding in monkey plasma assessed as unbound fraction; format: ADME, cell-free, Macaca mulatta; conditions: rhesus monkey
[6] = test system: KP-4; assay: Anticancer activity in MTAP-null human KP-4 cells xenografted mouse model assessed as tumor growth inhibition at 200 mg/kg, po qd treated for 38 days relative to control; format: functional; conditions: KP-4, po, 912 h, time 38 day, read-out: TGI; summary of the method: as §1
[7] = test system: KP-4; assay: Anticancer activity in MTAP-null human KP-4 cells xenografted mouse model assessed as inhibition of SAM production at 30 mg/kg, po qd treated for 38 days relative to control; format: functional; conditions: KP-4, po, 912 h, time 38 day; summary of the method: as §1
[8] = Protein binding in dog plasma assessed as unbound fraction; format: ADME, cell-free, Canis lupus familiaris
[9] = test system: HCT-116; assay: cells; conditions: Homo sapiens, HCT-116, 96 h
[10] = Oral bioavailability in dog at 5 mg/kg; format: ADME, organism-based, Canis lupus familiaris; conditions: in vivo
[11] = Protein binding in human plasma assessed as unbound fraction; format: ADME, cell-free
[12] = test system: KP-4; assay: Anticancer activity in MTAP-null human KP-4 cells xenografted mouse model assessed as tumor growth inhibition at 100 mg/kg, po qd treated for 38 days relative to control; format: functional; conditions: KP-4, po, 912 h, time 38 day, read-out: TGI; summary of the method: as §1
[13] = biological target: Cytochrome P450 2D6 (Homo sapiens, UniProt P10635); assay: Inhibition of CYP2D6 (unknown origin); format: ADME
[14] = test system: KP-4; assay: Anticancer activity in MTAP-null human KP-4 cells xenografted mouse model assessed as inhibition of SAM production at 100 mg/kg, po qd treated for 38 days relative to control; format: functional; conditions: KP-4, po, 912 h, time 38 day; summary of the method: as §1
[15] = biological target: Cytochrome P450 2C9 (Homo sapiens, UniProt P11712); assay: Inhibition of CYP2C9 (unknown origin) assessed as inactivation relative to control; format: ADME
[16] = Oral bioavailability in monkey at 5 mg/kg; format: ADME, organism-based, Macaca mulatta; conditions: rhesus monkey, in vivo
[17] = test system: KP-4; assay: Anticancer activity in MTAP-null human KP-4 cells xenografted mouse model assessed as inhibition of SAM production at 200 mg/kg, po qd treated for 38 days relative to control; format: functional; conditions: KP-4, po, 912 h, time 38 day; summary of the method: as §1
[18] = biological target: Cytochrome P450 3A4 (Homo sapiens, UniProt P08684); assay: Inhibition of CYP3A4 (unknown origin) assessed as inactivation relative to control; format: ADME
[19] = Oral bioavailability in rat at 5 mg/kg; format: ADME, organism-based; conditions: in vivo
[20] = Solubility of compound at pH 2; format: physicochemical; conditions: buffer
[21] = biological target: T2, Solute carrier organic anion transporter family member 1B1 (Homo sapiens, UniProt Q9Y6L6); assay: Inhibition of OATP1B1 (unknown origin); format: ADME
T2 sequence (Q9Y6L6 whole entry): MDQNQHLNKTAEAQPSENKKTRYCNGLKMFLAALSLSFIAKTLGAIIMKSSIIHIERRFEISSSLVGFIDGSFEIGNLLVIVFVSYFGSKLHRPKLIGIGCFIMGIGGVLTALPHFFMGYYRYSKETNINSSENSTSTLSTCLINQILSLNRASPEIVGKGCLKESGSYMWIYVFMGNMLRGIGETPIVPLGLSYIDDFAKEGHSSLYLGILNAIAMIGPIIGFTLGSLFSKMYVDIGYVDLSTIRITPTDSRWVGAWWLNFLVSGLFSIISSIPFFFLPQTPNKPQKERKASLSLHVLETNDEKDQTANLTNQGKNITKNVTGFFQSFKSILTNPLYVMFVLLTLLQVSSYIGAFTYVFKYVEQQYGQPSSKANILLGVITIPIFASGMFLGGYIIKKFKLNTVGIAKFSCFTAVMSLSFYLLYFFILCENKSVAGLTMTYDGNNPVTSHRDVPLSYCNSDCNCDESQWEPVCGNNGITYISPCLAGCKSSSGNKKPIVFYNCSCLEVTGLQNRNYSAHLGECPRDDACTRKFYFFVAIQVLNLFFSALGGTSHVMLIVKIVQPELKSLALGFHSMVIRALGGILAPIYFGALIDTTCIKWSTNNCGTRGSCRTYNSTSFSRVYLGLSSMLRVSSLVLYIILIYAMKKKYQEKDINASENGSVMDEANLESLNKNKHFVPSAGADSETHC

[22] = biological target: T3, Cytochrome P450 2B6 (Homo sapiens, UniProt P20813); assay: Inhibition of CYP2B6 (unknown origin) assessed as inactivation relative to control; format: ADME
T3 sequence (P20813 whole entry): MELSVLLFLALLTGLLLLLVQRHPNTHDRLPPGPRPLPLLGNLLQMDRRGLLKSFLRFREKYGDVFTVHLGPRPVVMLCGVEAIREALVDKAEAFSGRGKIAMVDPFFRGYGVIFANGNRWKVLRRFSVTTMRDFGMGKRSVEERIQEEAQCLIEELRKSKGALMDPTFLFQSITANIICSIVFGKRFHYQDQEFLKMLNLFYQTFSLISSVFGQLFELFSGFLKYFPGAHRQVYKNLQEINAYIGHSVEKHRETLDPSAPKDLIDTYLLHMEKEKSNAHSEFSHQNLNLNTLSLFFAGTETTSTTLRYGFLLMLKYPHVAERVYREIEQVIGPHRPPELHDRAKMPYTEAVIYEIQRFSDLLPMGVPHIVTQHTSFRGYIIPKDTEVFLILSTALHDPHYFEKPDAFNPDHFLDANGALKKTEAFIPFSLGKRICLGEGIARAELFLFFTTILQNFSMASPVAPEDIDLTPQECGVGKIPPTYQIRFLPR

[23] = Solubility of compound at pH 7.4; format: physicochemical; conditions: buffer

Cytochrome P450 2C9, sequence (P11712 whole entry): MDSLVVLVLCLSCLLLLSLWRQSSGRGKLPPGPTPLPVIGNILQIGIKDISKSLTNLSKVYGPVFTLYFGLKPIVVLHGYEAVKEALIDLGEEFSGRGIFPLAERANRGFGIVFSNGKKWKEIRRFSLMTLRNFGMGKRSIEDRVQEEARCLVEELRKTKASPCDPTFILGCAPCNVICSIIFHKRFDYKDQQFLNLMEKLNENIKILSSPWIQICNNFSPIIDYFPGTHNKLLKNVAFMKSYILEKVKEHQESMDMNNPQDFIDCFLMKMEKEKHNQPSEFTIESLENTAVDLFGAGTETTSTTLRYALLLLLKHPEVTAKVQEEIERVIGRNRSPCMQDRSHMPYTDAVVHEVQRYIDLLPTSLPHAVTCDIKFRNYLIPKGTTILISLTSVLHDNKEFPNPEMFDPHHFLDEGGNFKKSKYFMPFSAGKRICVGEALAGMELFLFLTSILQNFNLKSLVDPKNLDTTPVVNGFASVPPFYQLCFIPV
Cytochrome P450 2D6, sequence (P10635 whole entry): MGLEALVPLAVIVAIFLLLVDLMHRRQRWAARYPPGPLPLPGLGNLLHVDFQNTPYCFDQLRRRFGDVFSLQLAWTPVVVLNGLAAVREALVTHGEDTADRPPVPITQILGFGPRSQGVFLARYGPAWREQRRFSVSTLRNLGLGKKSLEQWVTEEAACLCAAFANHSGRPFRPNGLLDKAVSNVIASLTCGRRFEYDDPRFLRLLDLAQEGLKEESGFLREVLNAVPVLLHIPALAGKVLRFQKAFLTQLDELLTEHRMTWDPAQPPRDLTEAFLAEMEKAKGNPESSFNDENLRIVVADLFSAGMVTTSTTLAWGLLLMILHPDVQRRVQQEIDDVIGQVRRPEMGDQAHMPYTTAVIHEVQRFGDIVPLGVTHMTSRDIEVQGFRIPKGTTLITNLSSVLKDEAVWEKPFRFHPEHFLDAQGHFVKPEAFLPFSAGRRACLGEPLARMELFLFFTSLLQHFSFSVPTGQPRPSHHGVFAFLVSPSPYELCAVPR
Cytochrome P450 3A4, sequence (P08684 whole entry): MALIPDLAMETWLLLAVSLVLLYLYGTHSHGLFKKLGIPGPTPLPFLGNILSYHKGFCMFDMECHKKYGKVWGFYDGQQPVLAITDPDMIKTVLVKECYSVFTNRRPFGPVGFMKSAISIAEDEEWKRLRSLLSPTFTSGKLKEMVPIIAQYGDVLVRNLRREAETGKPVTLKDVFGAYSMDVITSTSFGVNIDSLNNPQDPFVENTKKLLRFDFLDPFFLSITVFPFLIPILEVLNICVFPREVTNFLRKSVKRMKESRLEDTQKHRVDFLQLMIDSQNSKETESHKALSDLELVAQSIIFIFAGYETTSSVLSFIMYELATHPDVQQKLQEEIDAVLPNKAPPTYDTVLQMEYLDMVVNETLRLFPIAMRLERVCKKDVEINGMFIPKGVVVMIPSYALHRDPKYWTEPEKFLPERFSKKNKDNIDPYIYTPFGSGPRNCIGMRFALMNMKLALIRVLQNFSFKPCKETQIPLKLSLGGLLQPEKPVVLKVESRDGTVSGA

COc1ccc(-c2c(Nc3ccccn3)[nH]c3c(C4=CCCCC4)c(-c4ccccc4)nn3c2=O)cc1
inhibition in vivo at 10 mg/kg [1]: 33.4% | IC50 [2]: 20 µM | inhibition in vivo at 30 mg/kg [3]: 48% | Emax [4]: 22% | fraction unbound [5]: 0.011 | inhibition in vivo at 200 mg/kg [6]: 67% | inhibition in vivo at 30 mg/kg [7]: 44.7% | fraction unbound [8]: 0.028 | IC50 [9]: 257 nM | bioavailability [10]: 48% | fraction unbound [11]: 0.015 | inhibition in vivo at 100 mg/kg [12]: 66% | IC50 [13]: > 10 µM | inhibition in vivo at 100 mg/kg [14]: 63.5% | INH [15]: > 50 µM | bioavailability [16]: 31% | inhibition in vivo at 200 mg/kg [17]: 81.1% | INH [18]: > 50 µM | bioavailability [19]: 92% | solubility [20]: < 0.5 µM | IC50 [21]: 2100 nM | INH [22]: > 3.6 µM | solubility [23]: < 0.1 µM
